Source: BindingDB's records for doi:10.1021/jm060253o (University of Bologna, 2006)

How the values were obtained:
[1] = molecular target: Breakpoint cluster region protein/Tyrosine-protein kinase ABL1 (Homo sapiens, UniProt P00519+P11274); assay: Antiproliferative activity against human K562 cell line expressing Bcr-Abl
Outline: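 Cell growth inhibition measured by counting cells with an automatic cell counter in sensitive HL60, MDR HL60R and Bcr-Abl-expressing K562 cells. IC50 is the concentration inhibiting 50% of cell growth.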

[2] = Antiproliferative activity against MDR human HL60R cell line

Breakpoint cluster region protein/Tyrosine-protein kinase ABL1, sequence (P00519 whole entry): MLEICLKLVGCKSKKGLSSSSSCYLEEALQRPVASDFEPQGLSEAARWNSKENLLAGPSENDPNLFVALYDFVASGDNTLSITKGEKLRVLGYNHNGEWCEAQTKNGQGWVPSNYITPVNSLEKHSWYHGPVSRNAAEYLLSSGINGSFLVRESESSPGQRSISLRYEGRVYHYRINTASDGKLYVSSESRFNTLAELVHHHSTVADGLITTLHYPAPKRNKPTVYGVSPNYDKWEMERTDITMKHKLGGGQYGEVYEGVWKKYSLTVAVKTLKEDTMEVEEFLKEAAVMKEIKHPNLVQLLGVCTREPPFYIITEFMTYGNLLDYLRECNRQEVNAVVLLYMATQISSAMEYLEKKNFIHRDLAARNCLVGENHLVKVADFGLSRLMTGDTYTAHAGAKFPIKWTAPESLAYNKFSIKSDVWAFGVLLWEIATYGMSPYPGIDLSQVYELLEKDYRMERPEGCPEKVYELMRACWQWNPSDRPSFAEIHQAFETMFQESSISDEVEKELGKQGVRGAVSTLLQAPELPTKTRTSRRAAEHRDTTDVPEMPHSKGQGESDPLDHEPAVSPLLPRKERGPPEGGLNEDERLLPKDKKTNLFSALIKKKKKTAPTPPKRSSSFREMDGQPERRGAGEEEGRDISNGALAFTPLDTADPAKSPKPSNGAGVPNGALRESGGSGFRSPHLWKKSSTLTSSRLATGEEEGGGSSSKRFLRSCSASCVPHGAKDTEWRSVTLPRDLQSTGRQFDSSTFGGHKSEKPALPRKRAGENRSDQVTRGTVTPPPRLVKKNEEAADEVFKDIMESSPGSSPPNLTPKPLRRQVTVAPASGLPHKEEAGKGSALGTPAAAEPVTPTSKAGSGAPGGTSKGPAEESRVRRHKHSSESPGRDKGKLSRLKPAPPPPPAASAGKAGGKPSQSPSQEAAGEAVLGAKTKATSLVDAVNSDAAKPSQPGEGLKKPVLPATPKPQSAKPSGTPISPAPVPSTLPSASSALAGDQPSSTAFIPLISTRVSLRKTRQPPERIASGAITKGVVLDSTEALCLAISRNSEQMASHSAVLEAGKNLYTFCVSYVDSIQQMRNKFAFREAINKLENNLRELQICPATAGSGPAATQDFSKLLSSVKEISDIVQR
Breakpoint cluster region protein/Tyrosine-protein kinase ABL1, sequence (P11274 whole entry): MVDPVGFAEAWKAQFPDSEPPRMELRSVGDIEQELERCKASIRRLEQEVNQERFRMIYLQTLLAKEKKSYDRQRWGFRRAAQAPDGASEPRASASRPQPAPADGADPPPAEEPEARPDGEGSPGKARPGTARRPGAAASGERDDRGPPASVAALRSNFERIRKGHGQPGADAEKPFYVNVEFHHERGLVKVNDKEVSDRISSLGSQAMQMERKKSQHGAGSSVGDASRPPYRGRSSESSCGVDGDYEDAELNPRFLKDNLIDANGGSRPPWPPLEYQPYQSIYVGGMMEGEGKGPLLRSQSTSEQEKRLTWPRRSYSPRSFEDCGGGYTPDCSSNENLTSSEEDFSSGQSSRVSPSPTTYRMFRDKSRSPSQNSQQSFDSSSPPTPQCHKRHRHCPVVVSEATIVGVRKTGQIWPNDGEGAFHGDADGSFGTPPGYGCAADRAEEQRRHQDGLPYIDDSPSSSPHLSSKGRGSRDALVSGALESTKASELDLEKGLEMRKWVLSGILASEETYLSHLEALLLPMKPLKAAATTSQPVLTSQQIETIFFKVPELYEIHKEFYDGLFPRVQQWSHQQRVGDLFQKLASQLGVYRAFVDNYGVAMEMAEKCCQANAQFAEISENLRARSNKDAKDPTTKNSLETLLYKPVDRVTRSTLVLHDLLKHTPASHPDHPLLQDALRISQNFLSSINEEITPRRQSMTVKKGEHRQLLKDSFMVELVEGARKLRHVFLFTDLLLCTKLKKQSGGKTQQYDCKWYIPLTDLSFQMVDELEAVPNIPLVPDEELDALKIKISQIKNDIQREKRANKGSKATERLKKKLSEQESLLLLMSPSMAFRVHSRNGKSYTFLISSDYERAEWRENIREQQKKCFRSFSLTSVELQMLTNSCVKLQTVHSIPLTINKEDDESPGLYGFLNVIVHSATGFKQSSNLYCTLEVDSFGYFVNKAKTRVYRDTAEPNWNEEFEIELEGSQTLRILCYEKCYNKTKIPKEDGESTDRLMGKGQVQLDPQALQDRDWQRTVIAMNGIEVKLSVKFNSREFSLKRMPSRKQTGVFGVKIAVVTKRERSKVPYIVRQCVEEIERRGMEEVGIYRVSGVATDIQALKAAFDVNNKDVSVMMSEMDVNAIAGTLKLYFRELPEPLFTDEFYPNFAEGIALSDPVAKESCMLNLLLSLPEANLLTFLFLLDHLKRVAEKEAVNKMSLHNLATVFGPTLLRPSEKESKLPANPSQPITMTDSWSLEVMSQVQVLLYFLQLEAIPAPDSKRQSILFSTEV

IC50 [1] [µM] | SMILES | IC50 [2] [µM]
> 100 | COc1cc(OC)cc(-c2ccc3cc(OC)ccc3c2)c1 [2-(3,5-Dimethoxy-phenyl)-6-methoxy-naphthalene] | > 100
24 | COc1cc(/C=C/c2ccccc2O)cc(OC)c1 [2-[(E)-2-(3,5-dimethoxy-phenyl)-vinyl]-phenol] | 68
14 | COc1cc(OC)cc(-c2cccc(-c3ccc(O)cc3)c2)c1 [3'',5''-dimethoxy-[1,1';3',1'']-terphenyl-4-ol] | 20
26 | COc1cc(/C=C/c2cccc(O)c2)cc(OC)c1 [3-[(E)-2-(3,5-Dimethoxy-phenyl)-vinyl]-phenol] | > 100
6 | COc1ccc(-c2ccccc2-c2cc(OC)cc(OC)c2)cc1 [4,3'',5''-trimethoxy-[1,1';2',1'']-terphenyl] | 
> 100 | COc1ccc(-c2ccc(-c3cc(OC)cc(OC)c3)cc2)cc1 [4,3'',5''-trimethoxy-[1,1';4',1'']-terphenyl] | > 100
28 | Oc1ccc(/C=C/c2cc(O)cc(O)c2)cc1 [5-[(E)-2-(4-hydroxyphenyl)ethenyl]benzene-1,3-diol] | 60

Second part, the compound before the results:

SMILES | IC50 [1] [µM] | IC50 [2] [µM]
COc1ccc(/C=C/c2cc(OC)cc(OC)c2)cc1 | 10 | 
COc1cc(/C=C/c2cc(C(C)(C)C)c(O)c(C(C)(C)C)c2)cc(OC)c1 [2,6-di-tert-butyl-4-[(E)-2-(3,5-dimethoxy-phenyl)-vinyl]-phenol] | > 100 | 
COc1cc(/C=C/c2cccc(OC)c2O)cc(OC)c1 [2-[(E)-2-(3,5-dimethoxyphenyl)vinyl]-6-methoxyphenol] | 8 | 
COc1cc(OC)cc(-c2ccccc2-c2ccc(O)cc2)c1 [3'',5''-dimethoxy-[1,1';2',1'']-terphenyl-4-ol] | 14 | 28
COc1cc(OC)cc(-c2ccc(-c3ccc(O)cc3)cc2)c1 [3'',5''-dimethoxy-[1,1';4,1'']-terphenyl-4-ol] | 35 | 23
COc1ccc(-c2cccc(-c3cc(OC)cc(OC)c3)c2)cc1 [4,3'',5''-trimethoxy-[1,1';3',1'']-terphenyl] | 10 | 80
COc1cc(/C=C/c2ccc(O)cc2)cc(OC)c1 [4-[2-(3,5-Dimethoxy-phenyl)-vinyl]-phenol] | 10 | 42
COc1cc(/C=C/c2cc(OC)c(O)c(OC)c2)cc(OC)c1 [4-[(E)-2-(3,5-dimethoxy-phenyl)-vinyl]-2,6-dimethoxy-phenol] | 23 | > 100
COc1cc(/C=C/c2cc(Cl)ccc2O)cc(OC)c1 [4-chloro-2-[(E)-2-(3,5-dimethoxy-phenyl)-vinyl]-phenol] | 16 | 
Oc1cc(O)cc(-c2ccc3cc(O)ccc3c2)c1 [5-(6-hydroxy-naphtalen-2-yl)-benzene-1,3-diol] | 20 | 
COc1cc(OC)cc(-c2ccc3cc(O)ccc3c2)c1 [6-(3,5-dimethoxy-phenyl)-naphthalen-2-ol] | 42 | 16
Oc1ccc(-c2ccccc2-c2cc(O)cc(O)c2)cc1 [[1,1';2',1'']-terphenyl-4,3'',5''-triol] | 8 | 12
Oc1ccc(-c2cccc(-c3cc(O)cc(O)c3)c2)cc1 [[1,1';3',1'']-terphenyl-4,3'',5''-triol] | 20 | 58
Oc1ccc(-c2ccc(-c3cc(O)cc(O)c3)cc2)cc1 [[1,1';4',1'']-terphenyl-4,3'',5''-triol] | 20 | 23
